Experiments:
Malme-3M = experiment: Antitumor activity against human MALME3M cells; assay type: functional
Outline: (§1)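 Run by the NCI in its in vitro disease-oriented screen of about 60 human tumour cell lines. For each line it reports pGI50 (50% net growth inhibition), pTGI (total growth inhibition) and pLC50 (50% net cell death), each as –log molar concentration. Where an effect was not reached within the tested range, the highest tested concentration was used.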

NCI-H226 = experiment: Antitumor activity against human NCI-H226 cells; assay type: functional; outline: as §1
SF-268 = experiment: Antitumor activity against human SF268 cells; assay type: functional; outline: as §1
CCRF-CEM [1] = experiment: Antitumor activity against human CCRF-CEM cells; assay type: functional; outline: as §1
A549 = experiment: Antitumor activity against human A549 cells; assay type: functional; outline: as §1
NCI-H522 = experiment: Antitumor activity against human NCI-H522 cells; assay type: functional; outline: as §1
MCF7 [2] = experiment: Growth inhibition of human multidrug-resistant MCF7 cells after 72 hrs by MTT assay; assay type: functional; conditions: MCF7, 72 h
Outline: (§2)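 Growth inhibition by MTT after 72 h incubation. Resistant sublines: LoVoDoxo and MCF-7 MDR were kept in 0.1 µg/mL doxorubicin; CEMVbl-100 was selected against vinblastine. GI50 given as mean ± SEM of three independent experiments. Resistance index is resistant-line GI50 over parental GI50.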

SNB-75 = experiment: Antitumor activity against human SNB75 cells; assay type: functional; conditions: Homo sapiens, SNB-75; outline: as §1
HOP-62 = experiment: Antitumor activity against human HOP62 cells; assay type: functional; outline: as §1
M14 = experiment: Antitumor activity against human M14 cells; assay type: functional; outline: as §1
COLO 205 = experiment: Antitumor activity against human COLO205 cells; assay type: functional; outline: as §1
MCF7 [3] = experiment: Growth inhibition of human MCF7 cells after 72 hrs by MTT assay; assay type: functional; conditions: MCF7, 72 h; outline: as §2
SNB-19 = experiment: Antitumor activity against human SNB19 cells; assay type: functional; outline: as §1
RXF 393 = experiment: Antitumor activity against human RXF393 cells; assay type: functional; outline: as §1
IGROV-1 = experiment: Antitumor activity against human IGROV1 cells; assay type: functional; outline: as §1
A498 = experiment: Antitumor activity against human A498 cells; assay type: functional; outline: as §1
MDA-MB-435 = experiment: Antitumor activity against human MDA-MB-435 cells; assay type: functional; outline: as §1
MOLT-4 = experiment: Antitumor activity against human MOLT4 cells; assay type: functional; outline: as §1
UACC-62 = experiment: Antitumor activity against human UACC62 cells; assay type: functional
Outline: (§3)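 NCI 60-cell-line screen. Parameters were GI50 (50% net growth inhibition), TGI and LC50, each reported as –log molar concentration. Where an effect was not reached within the tested range, the highest tested concentration was used in the calculation.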

[4] = Antitumor activity against human […] cells; assay type: functional; outline: as §1
SW-620 = experiment: Antitumor activity against human SW620 cells; assay type: functional; outline: as §3
UACC-257 = experiment: Antitumor activity against human UACC257 cells; assay type: functional; outline: as §3
CAKI-1 = experiment: Antitumor activity against human CAKI1 cells; assay type: functional; outline: as §1
HT-29 = experiment: Antitumor activity against human HT29 cells; assay type: functional; outline: as §1
KM12 = experiment: Antitumor activity against human KM12 cells; assay type: functional; outline: as §1
OVCAR-8 = experiment: Antitumor activity against human OVCAR8 cells; assay type: functional; outline: as §1
SF-295 = experiment: Antitumor activity against human SF295 cells; assay type: functional; outline: as §1
[5] = Antitumor activity against human NCI-H322 cells; assay type: functional; outline: as §1
SN12C = experiment: Antitumor activity against human SN12C cells; assay type: functional; outline: as §1
LOX IMVI = experiment: Antitumor activity against human LOXIMVI cells; assay type: functional; outline: as §1
PC-3 = experiment: Antitumor activity against human PC3 cells; assay type: functional; outline: as §1
Tubulin (Sus scrofa) = Tubulin (Sus scrofa) (UniProt P02554+P02550); experiment: Inhibition of pig brain tubulin polymerization
Chain of Tubulin (Sus scrofa) (P02550 whole entry, looked up): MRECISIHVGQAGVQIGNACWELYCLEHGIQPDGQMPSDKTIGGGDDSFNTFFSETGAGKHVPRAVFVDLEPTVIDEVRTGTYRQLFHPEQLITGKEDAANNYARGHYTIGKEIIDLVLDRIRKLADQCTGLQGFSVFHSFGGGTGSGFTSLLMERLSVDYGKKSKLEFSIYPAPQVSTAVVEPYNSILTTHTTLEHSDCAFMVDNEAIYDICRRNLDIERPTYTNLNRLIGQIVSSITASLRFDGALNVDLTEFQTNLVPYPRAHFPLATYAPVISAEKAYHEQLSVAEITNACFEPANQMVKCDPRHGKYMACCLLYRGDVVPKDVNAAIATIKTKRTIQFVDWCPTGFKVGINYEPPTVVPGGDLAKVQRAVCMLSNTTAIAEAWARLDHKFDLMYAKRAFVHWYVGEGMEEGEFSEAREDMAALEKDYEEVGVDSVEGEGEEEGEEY
Chain of Tubulin (Sus scrofa) (P02554 whole entry, looked up): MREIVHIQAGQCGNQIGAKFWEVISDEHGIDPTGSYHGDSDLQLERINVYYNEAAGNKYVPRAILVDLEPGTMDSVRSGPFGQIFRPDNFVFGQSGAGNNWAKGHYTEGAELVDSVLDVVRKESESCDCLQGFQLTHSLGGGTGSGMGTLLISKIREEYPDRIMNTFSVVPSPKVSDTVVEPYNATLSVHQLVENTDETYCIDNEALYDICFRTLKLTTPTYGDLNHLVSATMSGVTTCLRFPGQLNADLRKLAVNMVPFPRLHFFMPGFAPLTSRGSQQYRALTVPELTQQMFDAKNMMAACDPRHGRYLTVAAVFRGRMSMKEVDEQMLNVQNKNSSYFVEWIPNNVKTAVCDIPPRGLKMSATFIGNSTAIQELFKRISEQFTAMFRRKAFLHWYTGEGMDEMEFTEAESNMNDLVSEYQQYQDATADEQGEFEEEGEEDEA

SK-MEL-2 = experiment: Antitumor activity against human SKMEL2 cells; assay type: functional; outline: as §1
CCRF-CEM [6] = experiment: Growth inhibition of human vinblastine-resistant CEM cells after 72 hrs by MTT assay; assay type: functional; outline: as §2
MCF7 [7] = experiment: Resistance index, Ratio of GI50 for human multidrug-resistant MCF7 cells to GI50 for human MCF7 cells; assay type: functional; outline: as §2
EKVX = experiment: Antitumor activity against human EKVX cells; assay type: functional; outline: as §1
MCF7 [8] = experiment: Antitumor activity against human MCF7 cells; assay type: functional; outline: as §1
TK-10 = experiment: Antitumor activity against human TK10 cells; assay type: functional; outline: as §3
NCI-H460 = experiment: Cell viability against human NCI-H460 cells at 10 uM; assay type: functional
HOP-92 = experiment: Antitumor activity against human HOP92 cells; assay type: functional; outline: as §1
SK-MEL-28 = experiment: Antitumor activity against human SKMEL28 cells; assay type: functional; outline: as §1
[9] = read-out: Log LC50 (the source's name) (converted)

Cc1cc2[nH]c(=O)c3c4ccccc4cn3c2cc1C showed a GI50 (Malme-3M) of 22.4 µM, a CC50 (Malme-3M; [9]) of 63.1 µM and a TGI (Malme-3M; read-out: pTGI (converted)) of 37.2 µM. It also gave a GI50 (NCI-H226) of 15.1 µM, an LC50 (50% net cell kill) (NCI-H226) of 89.1 µM and a TGI (NCI-H226; read-out: pTGI (converted)) of 36.3 µM. For the same compound, the GI50 (SF-268) was 15.5 µM, the CC50 (SF-268; [9]) was 69.2 µM and the TGI (SF-268; read-out: pTGI (converted)) was 32.4 µM. The GI50 (CCRF-CEM [1]) was 10 µM, the LC50 (CCRF-CEM [1]) was 97.7 µM and the TGI (CCRF-CEM [1]; read-out: pTGI (converted)) was 30.9 µM. It also gave a GI50 (A549) of 14.8 µM, a CC50 (A549; [9]) of 95.5 µM and a TGI (A549; read-out: pTGI (converted)) of 38 µM. The GI50 (NCI-H522) was 14.5 µM, the CC50 (NCI-H522; [9]) was 66.1 µM and the TGI (NCI-H522; read-out: pTGI (converted)) was 30.9 µM. The GI50 (MCF7 [2]) was 9.2 µM, the GI50 (SNB-75) was 15.5 µM and the LC50 (SNB-75) was 58.9 µM. For the same compound, the TGI (SNB-75; read-out: pTGI (converted)) was 30.2 µM, the GI50 (HOP-62) was 2.69 µM and the LC50 (50% net cell death) (HOP-62) was 28.8 µM. It also gave a TGI (HOP-62; read-out: pTGI (converted)) of 8.13 µM, a GI50 (M14) of 13.5 µM and a CC50 (M14; [9]) of 52.5 µM. For the same compound, the TGI (M14; read-out: pTGI (converted)) was 26.9 µM, the GI50 (COLO 205) was 15.1 µM and the LC50 (COLO 205) was greater than 100 µM. For the same compound, the TGI (COLO 205; read-out: pTGI (converted)) was greater than 100 µM, the GI50 (MCF7 [3]) was 5.1 µM and the GI50 (SNB-19) was 16.2 µM. The CC50 (SNB-19; [9]) was 83.2 µM, the TGI (SNB-19; read-out: pTGI (converted)) was 36.3 µM and the GI50 (RXF 393) was 12 µM. The CC50 (RXF 393; [9]) was 63.1 µM, the TGI (RXF 393; read-out: pTGI (converted)) was 27.5 µM and the GI50 (IGROV-1) was 12.3 µM. For the same compound, the CC50 (IGROV-1; [9]) was 57.5 µM, the TGI (IGROV-1; read-out: pTGI (converted)) was 26.9 µM and the GI50 (A498) was 21.4 µM. For the same compound, the CC50 (A498; [9]) was 72.4 µM, the TGI (A498; read-out: pTGI (converted)) was 39.8 µM and the GI50 (MDA-MB-435) was 6.03 µM. It also gave an LC50 (50% net cell death) (MDA-MB-435) of 50.1 µM, a TGI (MDA-MB-435; read-out: pTGI (converted)) of 20 µM and a GI50 (MOLT-4) of 5.62 µM. For the same compound, the LC50 (MOLT-4) was 70.8 µM, the TGI (MOLT-4; read-out: pTGI (converted)) was 19.5 µM and the GI50 (UACC-62) was 16.6 µM. For the same compound, the LC50 (UACC-62) was 60.3 µM, the TGI (UACC-62; read-out: pTGI (converted)) was 31.6 µM and the GI50 [4] was 8.32 µM. It also gave an LC50 [4] of 60.3 µM, a TGI ([4]; read-out: pTGI (converted)) of 23.4 µM and a GI50 (SW-620) of 3.8 µM. It also gave a CC50 (SW-620; [9]) greater than 100 µM, a TGI (SW-620; read-out: pTGI (converted)) of 33.1 µM and a GI50 (UACC-257) of 20.4 µM. For the same compound, the LC50 (UACC-257) was 63.1 µM, the TGI (UACC-257; read-out: pTGI (converted)) was 35.5 µM and the GI50 (CAKI-1) was 5.37 µM. For the same compound, the LC50 (CAKI-1) was 49 µM, the TGI (CAKI-1; read-out: pTGI (converted)) was 17.8 µM and the GI50 (HT-29) was 6.03 µM. For the same compound, the LC50 (HT-29) was greater than 100 µM, the TGI (HT-29; read-out: pTGI (converted)) was greater than 100 µM and the GI50 (KM12) was 7.08 µM. It also gave an LC50 (50% net cell death) (KM12) of 52.5 µM, a TGI (KM12; read-out: pTGI (converted)) of 21.4 µM and a GI50 (OVCAR-8) of 7.08 µM. It also gave an LC50 (50% net cell death) (OVCAR-8) of 81.3 µM, a TGI (OVCAR-8; read-out: pTGI (converted)) of 25.7 µM and a GI50 (SF-295) of 12.3 µM. It also gave a CC50 (SF-295; [9]) of 66.1 µM, a TGI (SF-295; read-out: pTGI (converted)) of 28.2 µM and a GI50 [5] of 16.6 µM. The LC50 (50% net cell death) [5] was 55 µM, the TGI ([5]; read-out: pTGI (converted)) was 30.2 µM and the GI50 (SN12C) was 6.03 µM. It also gave an LC50 (SN12C) of 56.2 µM, a TGI (SN12C; read-out: pTGI (converted)) of 20.4 µM and a GI50 (LOX IMVI) of 2.04 µM. The LC50 (50% net cell kill) (LOX IMVI) was 7.94 µM, the TGI (LOX IMVI; read-out: pTGI (converted)) was 3.98 µM and the GI50 (PC-3) was 12 µM. For the same compound, the LC50 (50% net cell death) (PC-3) was 53.7 µM, the TGI (PC-3; read-out: pTGI (converted)) was 25.7 µM and the Activity (Tubulin (Sus scrofa)) was greater than 10 µM. It also gave a GI50 (SK-MEL-2) of 18.2 µM, an LC50 (SK-MEL-2) of 66.1 µM and a TGI (SK-MEL-2; read-out: pTGI (converted)) of 34.7 µM. The GI50 (CCRF-CEM [6]) was 15.1 µM, the RatioGI50 (MCF7 [7]) was 1.8 and the GI50 (EKVX) was 13.5 µM. The LC50 (50% net cell kill) (EKVX) was 75.9 µM, the TGI (EKVX; read-out: pTGI (converted)) was 31.6 µM and the GI50 (MCF7 [8]) was 11.7 µM. For the same compound, the LC50 (50% net cell kill) (MCF7 [8]) was greater than 100 µM, the TGI (MCF7 [8]; read-out: pTGI (converted)) was greater than 100 µM and the GI50 (TK-10) was 20 µM. It also gave a CC50 (TK-10; [9]) of 58.9 µM, a TGI (TK-10; read-out: pTGI (converted)) of 33.9 µM and an Activity (NCI-H460) of 0%. For the same compound, the GI50 (HOP-92) was 15.5 µM, the LC50 (HOP-92) was 58.9 µM and the TGI (HOP-92; read-out: pTGI (converted)) was 30.2 µM. It also gave a GI50 (SK-MEL-28) of 14.8 µM, a CC50 (SK-MEL-28; [9]) of 83.2 µM and a TGI (SK-MEL-28; read-out: pTGI (converted)) of 35.5 µM.
